Numbered stars: 1 amine (or outer) side, 2 acyl side, 3 side chain; on linkers, the order of the positions; unused ones are H or OH. Bridge positions count the residues as written; N and C are the ends. Square brackets hold non-standard residues; d marks the D form. Peptide text beside a SMILES is read from it. I, II: the chains in the order shown. * marks the point of attachment. X1 = O=C([C@H](CCCCn1nnc2c1-c1ccccc1N([*:3])Cc1ccccc1-2)N[*:1])[*:2]; Dolaproine = CO[C@@H]([C@@H]1CCCN1)[C@@H](C)C(=O)O; Tyr(SO2F) = N[C@@H](Cc1ccc(OS(=O)(=O)F)cc1)C(=O)O; Dil = CC[C@H](C)[C@H](NC)[C@@H](CC(=O)O)OC; PABC = O=C(OCc1ccc(N[*:1])cc1)[*:2]; X2 = C[C@@H](N*)[C@@H](O)c1ccccc1; Cit = NC(=O)NCCC[C@H](N)C(=O)O; Suc = O=C(CCC(=O)[*:2])[*:1]; NMeV = CN[C@H](C(=O)O)C(C)C; AEEA = NCCOCCOCC(=O)O
Legend:
Type in all cases: cell-based
MDA-MB-468 cells = assay: Cell viability test; conditions: 72 h, CCK-8
tubulin = assay: Immunofluorescent imaging of tubulin organization; conditions: MDA-MB-468 cells, 0 to 10 μmol/L, 24 h
caspase-3 = assay: Western blotting of cleaved caspase-3; conditions: MDA-MB-468 cells, 24 h, 37 °C
Summary of the method: (§1)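 MDA-MB-468 cells were seeded and grown 24 h at 37 °C, 5% CO2. PDC test compound was diluted from a 20 mmol/L stock to final 0, 0.1, 0.5, 1, 5 and 10 μmol/L and applied for 24 h. Cells were lysed in RIPA buffer with protease inhibitors and run on SDS-PAGE. Blots were probed for caspase-3, cleaved caspase-3, PARP and β-actin, detected by ECL and quantified by densitometry.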

[1] = tested on: poly ADP-ribose polymerase (PARP); assay: Western blotting of cleaved PARP; conditions: MDA-MB-468 cells, 24 h, 37 °C
Summary of the method: as §1

| Compound | area under the dose-response curve (AUC) (MDA-MB-468 cells) | tubulin signal (in words) (tubulin) | cleavage product of caspase-3, fold relative to untreated controls (caspase-3) | cleavage product of PARP, fold relative to untreated controls [1] |
| --- | --- | --- | --- | --- |
| CC[C@H](C)[C@@H]([C@@H](CC(=O)N1CCC[C@H]1[C@H](OC)[C@@H](C)C(=O)N[C@H](C)[C@@H](O)c1ccccc1)OC)N(C)C(=O)[C@@H](NC(=O)[C@H](C(C)C)N(C)C(=O)OCc1ccc(NC(=O)[C@H](CCCNC(N)=O)NC(=O)[C@@H](NC(=O)CCC(=O)N2Cc3ccccc3-c3nnn(CCCC[C@H](NC(=O)COCCOCCNC(=O)COCCOCCNC(=O)[C@@H]4CSCC(=O)N[C@H](Cc5ccccc5)C(=O)NCC(=O)N[C@@H](CC(=O)O)C(=O)N[C@@H](Cc5ccccc5)C(=O)N[C@@H]([C@@H](C)CC)C(=O)N[C@@H](CCCNC(=N)N)C(=O)N[C@@H](CCCNC(=N)N)C(=O)N[C@@H](CC(C)C)C(=O)N[C@@H](C(C)C)C(=O)N5CCC[C@H]5C(=O)N[C@@H](CCCNC(=N)N)C(=O)N[C@@H](CC(C)C)C(=O)N4)C(N)=O)c3-c3ccccc32)C(C)C)cc1)C(C)C [NP-N7-MMAE] (I: {CH2CO}-[dF]GDFIRRLVPRLC[AEEA][AEEA][X1]-NH2 / II: V[Cit][PABC][NMeV]V[Dil][Dolaproine]-X2; linker I:16-II:N via Suc; thioether I:N-I:13) | 433.7 | progressive, concentration-dependent reduction in tubulin signal |  |  |
| CC[C@H](C)[C@@H]([C@@H](CC(=O)N1CCC[C@H]1[C@H](OC)[C@@H](C)C(=O)N[C@H](C)[C@@H](O)c1ccccc1)OC)N(C)C(=O)[C@@H](NC(=O)[C@H](C(C)C)N(C)C(=O)OCc1ccc(NC(=O)[C@H](CCCNC(N)=O)NC(=O)[C@@H](NC(=O)CCC(=O)N2Cc3ccccc3-c3nnn(CCCC[C@H](NC(=O)COCCOCCNC(=O)COCCOCCNC(=O)[C@@H]4CSCC(=O)N[C@H](Cc5ccccc5)C(=O)N[C@@H](Cc5ccc(OS(=O)(=O)F)cc5)C(=O)N[C@@H](CC(N)=O)C(=O)N[C@@H](C)C(=O)N[C@@H](Cc5ccccc5)C(=O)N5CCC[C@H]5C(=O)N[C@@H](C(C)C)C(=O)N[C@@H](CCCNC(=N)N)C(=O)N[C@@H](Cc5ccc(O)cc5)C(=O)N[C@@H](CC(C)C)C(=O)N[C@@H](CCCCN)C(=O)N[C@@H](CCCNC(=N)N)C(=O)N[C@@H](Cc5c[nH]c6ccccc56)C(=O)N4)C(N)=O)c3-c3ccccc32)C(C)C)cc1)C(C)C [CP-N9-MMAE] (I: {CH2CO}-[dF][Tyr(SO2F)]NAFPVRYLKRWC[AEEA][AEEA][X1]-NH2 / II: V[Cit][PABC][NMeV]V[Dil][Dolaproine]-X2; linker I:17-II:N via Suc; thioether I:N-I:14) | 215.2 | progressive, concentration-dependent reduction in tubulin signal |  |  |
| CC[C@H](C)[C@@H]([C@@H](CC(=O)N1CCC[C@H]1[C@H](OC)[C@@H](C)C(=O)N[C@H](C)[C@@H](O)c1ccccc1)OC)N(C)C(=O)[C@@H](NC(=O)[C@H](C(C)C)N(C)C(=O)OCc1ccc(NC(=O)[C@H](CCCNC(N)=O)NC(=O)[C@@H](NC(=O)CCC(=O)N2Cc3ccccc3-c3nnn(CCCC[C@H](NC(=O)COCCOCCNC(=O)COCCOCCNC(=O)[C@@H]4CSCC(=O)N[C@H](Cc5ccccc5)C(=O)N[C@@H](Cc5ccc(OS(=O)(=O)F)cc5)C(=O)N[C@@H](CC(N)=O)C(=O)N[C@@H](C)C(=O)N[C@@H](Cc5ccccc5)C(=O)N5CCC[C@H]5C(=O)N[C@@H](C(C)C)C(=O)N[C@@H](CCCNC(=N)N)C(=O)N[C@@H](Cc5ccc(O)cc5)C(=O)N[C@@H](CC(C)C)C(=O)N[C@@H](CCCCN)C(=O)N[C@@H](CCCCN)C(=O)N[C@@H](Cc5c[nH]c6ccccc56)C(=O)N4)C(N)=O)c3-c3ccccc32)C(C)C)cc1)C(C)C [CP-N1-MMAE] (I: {CH2CO}-[dF][Tyr(SO2F)]NAFPVRYLKKWC[AEEA][AEEA][X1]-NH2 / II: V[Cit][PABC][NMeV]V[Dil][Dolaproine]-X2; linker I:17-II:N via Suc; thioether I:N-I:14) | 173.3 | progressive, concentration-dependent reduction in tubulin signal | 5 fold | 1.5 fold |

Source: PMC12541606 (Acta Pharmaceutica Sinica. B, 2025)
